ChEMBL document CHEMBL1123129, “Hypolipidemic activity of indan-1,3-dione derivatives in rodents” (J Med Chem, 1985)

Key:
[1] = tested on: Mus musculus; assay: In Vivo effect for the hypolipidemic activity on Hepatic lipoprotein lipase in CF1 mice after 16 days administered orally at a dose of 20 mg/kg; format: functional; conditions: route oral
Outline: (§1)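 CF1 male mice are dosed orally at 10–60 mg/kg per day for 16 days, with 1% CMC as the control vehicle. Liver is homogenized at 10% in 0.25 M sucrose + 0.001 M EDTA, pH 7.2. Enzymes are assayed by literature methods, with Lowry protein. Activity is given as % of control (X ± SD, N = 6), with p from Student's t test.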

[2] = species on record: Mus musculus; assay: In Vitro evaluation for the CF1 liver enzyme activity on Hepatic lipoprotein lipase at concentration 100 uM; format: functional
Outline: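 Mouse liver enzymes assayed in vitro on 10% homogenates of CF1 male mouse liver, with test drug added at 50–200 μM. Each enzyme follows a published procedure. Protein is measured by Lowry. Activity is given as % of untreated control (X ± SD, N = 6).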

[3] = tested on: Mus musculus; assay: Compound was evaluated for the hypolipidemic activity in CF1 male mice at a dose of 40 mg/kg orally for Serum cholesterol at 9th day; format: functional; conditions: route oral
Outline: (§2)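 CF1 male mice received the agent orally in 1% CMC at 10–60 mg/kg per day. Tail-vein blood was taken on days 9 and 16. Serum cholesterol was measured by modified Liebermann–Burchard on duplicate 25-µL samples, and serum triglyceride on day 16 in duplicate 50-µL samples. Values are % of vehicle control, mean ± SD, N = 6; Student's t test.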

[4] = tested on: Rattus norvegicus; assay: Compound was evaluated for the hypolipidemic activity at 20 mg/kg per day orally for 14 days on protein content in rat feces.; format: functional; conditions: route oral
Outline: (§3)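 Male Sprague–Dawley rats were dosed orally for 14 days. Liver, small intestine and a 24-h fecal collection were lipid-extracted. Extracts were assayed for cholesterol (modified Liebermann–Burchard), triglyceride (enzymatic kit), neutral lipids, phospholipids and protein. Values are % of 1% CMC vehicle control, mean ± SD, N = 6.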

[5] = biological target: T1, Sterol O-acyltransferase 1 (Mus musculus) (UniProt Q61263); assay: In Vitro evaluation for the CF1 liver enzyme activity on Acyl cholesterol acyltransferase at concentration 100 uM; format: functional, tissue-based
T1 sequence (whole entry): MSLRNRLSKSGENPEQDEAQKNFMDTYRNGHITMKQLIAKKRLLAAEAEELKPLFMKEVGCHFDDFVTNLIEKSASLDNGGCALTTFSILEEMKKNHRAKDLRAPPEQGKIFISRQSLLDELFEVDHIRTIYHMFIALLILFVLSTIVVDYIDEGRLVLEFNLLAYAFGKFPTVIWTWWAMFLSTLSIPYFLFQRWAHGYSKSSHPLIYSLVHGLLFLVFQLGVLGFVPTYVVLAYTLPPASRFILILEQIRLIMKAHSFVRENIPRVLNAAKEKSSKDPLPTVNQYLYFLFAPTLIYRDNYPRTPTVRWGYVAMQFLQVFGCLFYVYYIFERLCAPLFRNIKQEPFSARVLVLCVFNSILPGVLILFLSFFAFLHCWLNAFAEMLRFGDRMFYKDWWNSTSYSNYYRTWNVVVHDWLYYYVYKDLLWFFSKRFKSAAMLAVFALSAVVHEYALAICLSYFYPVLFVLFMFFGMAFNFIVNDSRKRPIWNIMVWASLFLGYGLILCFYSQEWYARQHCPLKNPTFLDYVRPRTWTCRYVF
Outline: (§4)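 Liver was taken from CF1 male mice and made into 10% homogenates, which were incubated with test compound at 50, 100 or 200 µM. Each enzyme was assayed by its literature method, and protein was measured by Lowry. N = 6. Activity is expressed as % of untreated control ± SD.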

[6] = tested on: Rattus norvegicus; assay: Compound was evaluated for the hypolipidemic activity at 20 mg/kg per day orally for 14 days on neutral lipids content in rat feces.; format: functional; conditions: route oral; outline: as §3
[7] = biological target: T2, ATP-citrate synthase (Mus musculus) (UniProt Q91V92); assay: In Vitro evaluation for the CF1 liver enzyme activity on ATP-Citrate Lyase exchange at concentration 100 uM; outline: as §4
T2 sequence (whole entry): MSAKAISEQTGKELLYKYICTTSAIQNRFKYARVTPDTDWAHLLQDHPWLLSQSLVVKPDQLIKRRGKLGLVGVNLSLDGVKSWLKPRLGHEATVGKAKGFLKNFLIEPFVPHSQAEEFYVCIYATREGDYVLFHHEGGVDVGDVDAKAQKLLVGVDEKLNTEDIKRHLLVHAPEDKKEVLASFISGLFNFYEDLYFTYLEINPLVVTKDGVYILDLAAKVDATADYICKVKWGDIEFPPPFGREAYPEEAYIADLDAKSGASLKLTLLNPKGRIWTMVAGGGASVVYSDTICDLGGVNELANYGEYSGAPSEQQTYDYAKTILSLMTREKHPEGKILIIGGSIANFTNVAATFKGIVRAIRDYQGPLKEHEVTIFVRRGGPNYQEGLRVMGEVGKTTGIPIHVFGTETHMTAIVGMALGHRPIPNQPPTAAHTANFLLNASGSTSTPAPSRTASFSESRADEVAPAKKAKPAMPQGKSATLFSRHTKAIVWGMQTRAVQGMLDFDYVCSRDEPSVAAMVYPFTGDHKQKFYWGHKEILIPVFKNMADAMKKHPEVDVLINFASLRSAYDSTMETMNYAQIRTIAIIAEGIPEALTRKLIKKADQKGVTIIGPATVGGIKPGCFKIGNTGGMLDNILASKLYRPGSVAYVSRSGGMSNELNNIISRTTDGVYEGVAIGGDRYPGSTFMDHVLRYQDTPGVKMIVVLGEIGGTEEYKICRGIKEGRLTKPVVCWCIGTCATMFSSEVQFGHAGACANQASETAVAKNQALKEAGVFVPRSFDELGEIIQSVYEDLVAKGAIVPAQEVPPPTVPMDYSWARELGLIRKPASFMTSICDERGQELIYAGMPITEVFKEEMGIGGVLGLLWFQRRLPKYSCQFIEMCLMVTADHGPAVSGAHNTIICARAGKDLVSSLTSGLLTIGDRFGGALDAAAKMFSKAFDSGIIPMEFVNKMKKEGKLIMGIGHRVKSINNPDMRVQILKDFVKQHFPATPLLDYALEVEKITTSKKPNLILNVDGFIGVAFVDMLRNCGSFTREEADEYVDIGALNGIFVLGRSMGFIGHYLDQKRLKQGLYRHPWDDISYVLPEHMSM

[8] = tested on: Mus musculus; assay: Compound was evaluated for the hypolipidemic activity in CF1 male mice at a dose of 60 mg/kg orally for Serum triglyceride at 16th day; format: functional; conditions: route oral
Outline: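 CF1 male mice dosed orally at 10–60 mg/kg per day, with 1% CMC as the vehicle control; N = 6 per group. Serum cholesterol was read on days 9 and 16 and serum triglyceride on day 16. Liver lipids were extracted on day 16 and assayed for cholesterol, triglyceride, neutral lipid, phospholipid and protein. Values are given as % of control ± SD.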

[9] = biological target: T1, Sterol O-acyltransferase 1 (Mus musculus); assay: In Vivo effect for the hypolipidemic activity on Acyl-COA cholesterol acyltransferase in CF1 mice after 16 days of oral administration at a dose of 60 mg/kg; format: functional, organism-based; parameters: dose 60 mg/kg; outline: as §1
[10] = tested on: Mus musculus; assay: In Vivo effect for the hypolipidemic activity on Acetyl-CoA carboxylase in CF1 mice after 16 days administered orally at a dose of 60 mg/kg; format: functional; conditions: route oral; outline: as §1
[11] = tested on: Mus musculus; assay: Compound was evaluated for the hypolipidemic activity in CF1 male mice at a dose of 40 mg/kg orally for Serum cholesterol at 16th day; format: functional; conditions: route oral; outline: as §2

## COc1ccc(C2C(=O)c3ccccc3C2=O)cc1 [ANISINDIONE]
[1]
  Control: 82%
[2]
  Control: 94%
[3]
  Control: 79%
[4]
  Control: 99%
[5]
  Control: 63%
[6]
  Control: 101%
[7]
  Control: 51%
[8]
  Control: 67%
[9]
  Control: 48%
[10]
  Control: 97%
[11]
  Control: 48%
